# Assay results as given in the M2OR odorant receptor database.
# Legend:
# Details in all cases: stereoisomer not certain
# [1] = test system: T1, O5AN1
# T1 sequence (whole entry): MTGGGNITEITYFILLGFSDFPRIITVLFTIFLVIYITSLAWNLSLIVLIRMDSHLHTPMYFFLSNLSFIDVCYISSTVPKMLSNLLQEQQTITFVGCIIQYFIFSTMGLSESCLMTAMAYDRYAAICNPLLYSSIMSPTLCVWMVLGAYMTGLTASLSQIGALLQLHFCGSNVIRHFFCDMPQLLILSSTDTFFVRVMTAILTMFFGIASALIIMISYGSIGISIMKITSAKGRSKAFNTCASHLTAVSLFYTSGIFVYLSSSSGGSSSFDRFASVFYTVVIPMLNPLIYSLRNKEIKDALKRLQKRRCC
# Summary of the method: (§1)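 Each entry records the cell line, G-protein, co-transfected protein and tags used. Methods varied with the source, often transient luciferase assays in mammalian cell lines. A receptor–molecule pair is called responsive (active) if the original authors judged its signal statistically different from baseline and non-responsive (inactive) otherwise.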
# [2] = test system: O5AN1 L289F
# Chain of O5AN1 L289F (as listed by the source, stated change not applied): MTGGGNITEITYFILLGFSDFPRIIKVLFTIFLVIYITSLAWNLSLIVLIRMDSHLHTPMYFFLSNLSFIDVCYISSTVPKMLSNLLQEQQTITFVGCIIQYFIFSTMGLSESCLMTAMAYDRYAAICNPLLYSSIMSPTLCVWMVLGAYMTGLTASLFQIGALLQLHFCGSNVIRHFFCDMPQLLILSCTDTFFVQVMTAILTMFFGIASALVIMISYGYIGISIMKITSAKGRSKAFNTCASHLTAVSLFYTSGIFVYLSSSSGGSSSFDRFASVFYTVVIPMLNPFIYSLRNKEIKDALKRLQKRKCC
# Summary of the method: as §1
# [3] = test system: O5AP2 A105T
# Chain of O5AP2 A105T (as listed by the source, stated change not applied): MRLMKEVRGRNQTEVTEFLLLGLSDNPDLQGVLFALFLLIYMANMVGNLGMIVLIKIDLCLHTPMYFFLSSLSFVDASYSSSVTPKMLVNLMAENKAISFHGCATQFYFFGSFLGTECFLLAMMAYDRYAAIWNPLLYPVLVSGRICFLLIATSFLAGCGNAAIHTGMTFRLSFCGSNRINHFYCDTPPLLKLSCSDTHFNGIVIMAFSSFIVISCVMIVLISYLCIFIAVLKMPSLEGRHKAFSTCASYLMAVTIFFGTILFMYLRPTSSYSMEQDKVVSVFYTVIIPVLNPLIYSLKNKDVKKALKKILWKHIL
# Summary of the method: as §1
# [4] = test system: O5AU1
# Chain of O5AU1 (as listed by the source): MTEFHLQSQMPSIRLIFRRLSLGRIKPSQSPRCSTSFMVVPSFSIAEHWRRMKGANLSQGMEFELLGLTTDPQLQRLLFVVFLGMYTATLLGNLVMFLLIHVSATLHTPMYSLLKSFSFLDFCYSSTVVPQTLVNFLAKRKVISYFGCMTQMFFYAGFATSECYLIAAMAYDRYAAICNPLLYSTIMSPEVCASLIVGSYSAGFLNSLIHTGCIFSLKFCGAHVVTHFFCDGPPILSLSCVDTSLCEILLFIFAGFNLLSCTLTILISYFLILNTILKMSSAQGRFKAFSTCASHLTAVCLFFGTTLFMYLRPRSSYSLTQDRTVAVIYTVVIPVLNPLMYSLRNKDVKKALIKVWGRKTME
# Summary of the method: as §1
# [5] = test system: O5H14
# Chain of O5H14 (as listed by the source): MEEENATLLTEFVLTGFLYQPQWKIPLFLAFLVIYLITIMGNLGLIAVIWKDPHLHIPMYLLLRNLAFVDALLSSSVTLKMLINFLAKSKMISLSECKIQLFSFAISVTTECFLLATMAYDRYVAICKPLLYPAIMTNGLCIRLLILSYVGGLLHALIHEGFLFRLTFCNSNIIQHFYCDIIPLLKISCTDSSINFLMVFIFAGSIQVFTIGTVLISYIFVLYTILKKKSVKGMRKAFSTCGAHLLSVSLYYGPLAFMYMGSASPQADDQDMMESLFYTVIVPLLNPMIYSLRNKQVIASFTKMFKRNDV
# Summary of the method: as §1
# [6] = test system: O5H15 V108I S148T T167S
# Summary of the method: as §1
# [7] = test system: O6C65 T222A
# Chain of O6C65 T222A (as listed by the source, stated change not applied): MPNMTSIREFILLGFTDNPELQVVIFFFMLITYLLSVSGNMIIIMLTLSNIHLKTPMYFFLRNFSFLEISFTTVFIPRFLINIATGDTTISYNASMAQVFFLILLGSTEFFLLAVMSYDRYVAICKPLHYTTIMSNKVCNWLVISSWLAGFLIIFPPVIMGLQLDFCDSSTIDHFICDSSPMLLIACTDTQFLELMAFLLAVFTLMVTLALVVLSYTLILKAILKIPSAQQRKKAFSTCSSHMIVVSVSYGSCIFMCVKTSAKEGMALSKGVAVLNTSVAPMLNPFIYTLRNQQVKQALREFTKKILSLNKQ
# Summary of the method: as §1
# [8] = test system: O6C70 L181P
# Chain of O6C70 L181P (as listed by the source, stated change not applied): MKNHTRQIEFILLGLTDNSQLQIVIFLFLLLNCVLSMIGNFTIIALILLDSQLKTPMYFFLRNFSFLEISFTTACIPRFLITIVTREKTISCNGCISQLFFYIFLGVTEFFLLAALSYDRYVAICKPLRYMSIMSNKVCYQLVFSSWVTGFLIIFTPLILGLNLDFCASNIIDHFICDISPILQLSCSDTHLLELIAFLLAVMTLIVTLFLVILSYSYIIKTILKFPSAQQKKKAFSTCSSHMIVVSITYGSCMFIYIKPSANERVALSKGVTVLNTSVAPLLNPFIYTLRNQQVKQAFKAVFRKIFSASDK
# Summary of the method: as §1
# [9] = test system: O7E24 S193F P242S
# Summary of the method: as §1
# [10] = test system: O7E24
# Chain of O7E24 (as listed by the source): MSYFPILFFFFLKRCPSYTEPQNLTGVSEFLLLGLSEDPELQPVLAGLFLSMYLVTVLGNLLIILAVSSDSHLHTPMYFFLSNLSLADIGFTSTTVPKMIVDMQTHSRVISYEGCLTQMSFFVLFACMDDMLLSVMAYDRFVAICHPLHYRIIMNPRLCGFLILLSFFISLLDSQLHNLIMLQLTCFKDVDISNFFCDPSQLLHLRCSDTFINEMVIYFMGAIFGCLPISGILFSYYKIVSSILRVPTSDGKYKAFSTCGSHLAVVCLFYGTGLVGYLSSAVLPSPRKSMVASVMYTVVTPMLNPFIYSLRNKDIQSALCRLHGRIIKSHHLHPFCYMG
# Summary of the method: as §1
compound,measurement,setting,value
Cc1c([N+](=O)[O-])c(C)c([N+](=O)[O-])c(C(C)(C)C)c1[N+](=O)[O-],odorant receptor agonist call,[1],active
CC(=O)c1cc(C(C)(C)C)cc2c1CCC2(C)C,odorant receptor agonist call,[1],inactive
CC(=O)c1cc2c(cc1C)C(C)(C)C(C)CC2(C)C (configuration not stated),odorant receptor agonist call,[1],inactive
C=CCOC(=O)Cc1ccccc1,odorant receptor agonist call,[2],inactive
same,odorant receptor agonist call,[3],inactive
same,odorant receptor agonist call,[4],inactive
same,odorant receptor agonist call,[5],inactive
same,odorant receptor agonist call,[6],inactive
same,odorant receptor agonist call,[7],inactive
same,odorant receptor agonist call,[8],inactive
same,odorant receptor agonist call,[9],inactive
same,odorant receptor agonist call,[10],inactive
